Assay results published in paper PMC4277207 (ChemMedChem, 2014).
Where two headings read alike, the source gives them in different places.

Key:
[1] = test system: D1-like receptor (D1 and D5); test: [3H]SCH 23390 binding assay, rat striatal membranes; conditions: ratio of Ki values, rat brain preparation
[2] = test system: D2-like receptor (D2, D3, and D4); test: [3H]spiperone binding assay, rat striatal; conditions: ratio of Ki values, rat brain preparation
Procedure, shortened: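 The D2-like assay used [3H]spiperone at 0.2 nM on caudate-putamen membranes at 1.5 mg o.w.w./mL, in agonist-optimised Tris-HCl/KCl/MgCl2/CaCl2 buffer at pH 7.4. Nonspecific binding was set with 1 μM (+)-butaclamol, and KD was 0.4 nM. For two-site curves, the high-affinity Ki is reported. […] Values are means of 3–6 determinations.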

[3] = target: human D3 receptor (Homo sapiens, UniProt P35462); assay type: cell-based; conditions: hD3-transfected CHOp cells, mitogenesis; for IC50: read-out: Agonist activity: IC50, mean ± SEM of 3–6 determinations
[4] = assay type: in vitro ADME

Sequence of human D3 receptor (P35462 whole entry): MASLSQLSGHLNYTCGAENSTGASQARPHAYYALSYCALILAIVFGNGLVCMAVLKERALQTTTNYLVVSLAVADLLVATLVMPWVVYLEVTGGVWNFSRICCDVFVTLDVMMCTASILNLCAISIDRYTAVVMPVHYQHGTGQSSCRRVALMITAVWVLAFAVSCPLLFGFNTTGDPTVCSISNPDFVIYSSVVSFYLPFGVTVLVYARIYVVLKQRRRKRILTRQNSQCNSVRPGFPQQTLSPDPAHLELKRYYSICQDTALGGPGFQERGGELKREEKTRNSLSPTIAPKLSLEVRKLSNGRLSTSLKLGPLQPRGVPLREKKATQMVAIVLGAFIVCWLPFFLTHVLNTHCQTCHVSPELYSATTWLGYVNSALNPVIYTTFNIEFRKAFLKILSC

CCCN(CC[C@]1(O)C[C@H](NC(=O)c2cccc(Cl)c2)C1)[C@H]1CCc2nc(N)sc2C1 (relative stereo) [Compound 13, N-(cis-3-(2-(((S)-2-Amino-4,5,6,7-tetrahydrobenzo[d]thiazol-6-yl)(propyl)-amino)ethyl)-3-hydroxycyclobutyl)-3-chlorobenzamide]
Selectivity D1-like/D3 [1]: 49,482
Selectivity D2-like/D3 [2]: 175

CCCN(CC[C@]1(O)C[C@@H](NC(=O)c2cccc(F)c2)C1)[C@H]1CCc2nc(N)sc2C1 (relative stereo) [Compound 16, N-(cis-3-(2-(((S)-2-Amino-4,5,6,7-tetrahydrobenzo[d]thiazol-6-yl)(propyl)amino)-ethyl)-3-hydroxycyclobutyl)-3-fluorobenzamide]
Selectivity D1-like/D3 [1]: 29,789
Selectivity D2-like/D3 [2]: 138

CCCN(CC[C@]1(O)C[C@H](NS(=O)(=O)c2ccccc2OC)C1)[C@H]1CCc2nc(N)sc2C1 (relative stereo) [Compound 25, N-(cis-3-(2-(((S)-2-Amino-4,5,6,7-tetrahydrobenzo[d]thiazol-6-yl)(propyl)amino)-ethyl)-3-hydroxycyclobutyl)-2-methoxybenzenesulfonamide]
Selectivity D1-like/D3 [1]: 800
Selectivity D2-like/D3 [2]: 75

CCCN(CC[C@]1(O)C[C@@H](NS(=O)(=O)c2ccccc2Cl)C1)[C@H]1CCc2nc(N)sc2C1 (relative stereo) [Compound 28, N-(cis-3-(2-(((S)-2-Amino-4,5,6,7-tetrahydrobenzo[d]thiazol-6-yl)(propyl)amino)-ethyl)-3-hydroxycyclobutyl)-2-chlorobenzenesulfonamide]
Selectivity D1-like/D3 [1]: 160,847
Selectivity D2-like/D3 [2]: 485

CCCN(CC[C@]1(O)C[C@@H](NS(=O)(=O)c2cccc(Cl)c2)C1)[C@H]1CCc2nc(N)sc2C1 (relative stereo) [Compound 29, N-(cis-3-(2-(((S)-2-Amino-4,5,6,7-tetrahydrobenzo[d]thiazol-6-yl)(propyl)amino)-ethyl)-3-hydroxycyclobutyl)-3-chlorobenzenesulfonamide]
Selectivity D1-like/D3 [1]: 27,200
Selectivity D2-like/D3 [2]: 28

CCCN(CC[C@]1(O)C[C@@H](NS(=O)(=O)c2ccc(F)cc2)C1)[C@H]1CCc2nc(N)sc2C1 (relative stereo) [Compound 33, N-(cis-3-(2-(((S)-2-Amino-4,5,6,7-tetrahydrobenzo[d]thiazol-6-yl)(propyl)amino)-ethyl)-3-hydroxycyclobutyl)-4-fluorobenzenesulfonamide]
Selectivity D1-like/D3 [1]: 53,684
% of Stimulation compared to Quinpirole as the standard agonist [3]: 100%
functional activity at the human D3 receptor (agonist character) [3]: full D3 agonists
IC50 [3]: 17 ± 4.4 nM
Selectivity D2-like/D3 [2]: 414

CCCN(CCC1(O)CC(NC(=O)c2ccccc2)C1)[C@H]1CCc2nc(N)sc2C1 (stereo in doubt) [Compound 11, N-(cis-3-(2-(((S)-2-Amino-4,5,6,7-tetrahydrobenzo[d]thiazol-6-yl)(propyl)amino)-ethyl)-3-hydroxycyclobutyl)benzamide]
Selectivity D1-like/D3 [1]: 2,662
Selectivity D2-like/D3 [2]: 301

CCCN(CCC1(O)CC(NC(=O)c2ccccc2Cl)C1)[C@H]1CCc2nc(N)sc2C1 (stereo in doubt) [Compound 12, N-(cis-3-(2-(((S)-2-Amino-4,5,6,7-tetrahydrobenzo[d]thiazol-6-yl)(propyl)amino)-ethyl)-3-hydroxycyclobutyl)-2-chlorobenzamide]
Selectivity D1-like/D3 [1]: 80,161
Selectivity D2-like/D3 [2]: 117

CCCN(CCC1(O)CC(NC(=O)c2ccc(Cl)cc2)C1)[C@H]1CCc2nc(N)sc2C1 (stereo in doubt) [Compound 14, N-(cis-3-(2-(((S)-2-Amino-4,5,6,7-tetrahydrobenzo[d]thiazol-6-yl)(propyl)amino)-ethyl)-3-hydroxycyclobutyl)-4-chlorobenzamide]
Selectivity D1-like/D3 [1]: 9,751
Selectivity D2-like/D3 [2]: 157

CCCN(CCC1(O)CC(NC(=O)c2ccccc2F)C1)[C@H]1CCc2nc(N)sc2C1 (stereo in doubt) [Compound 15, N-(cis-3-(2-(((S)-2-amino-4,5,6,7-tetrahydrobenzo[d]thiazol-6-yl)(propyl)amino)-ethyl)-3-hydroxycyclobutyl)-2-fluorobenzamide]
Selectivity D1-like/D3 [1]: 116,521
% of Stimulation compared to Quinpirole as the standard agonist [3]: 100%
functional activity at the human D3 receptor (agonist character) [3]: full D3 agonists
IC50 [3]: 2 ± 0.49 nM
Selectivity D2-like/D3 [2]: 36,956

CCCN(CCC1(O)CC(NC(=O)c2ccc(F)cc2)C1)[C@H]1CCc2nc(N)sc2C1 (stereo in doubt) [Compound 17, N-(cis-3-(2-(((S)-2-Amino-4,5,6,7-tetrahydrobenzo[d]thiazol-6-yl)(propyl)amino)-ethyl)-3-hydroxycyclobutyl)-4-fluorobenzamide]
Selectivity D1-like/D3 [1]: 56,180
Selectivity D2-like/D3 [2]: 412

CCCN(CCC1(O)CC(NC(=O)c2ccccc2OC)C1)[C@H]1CCc2nc(N)sc2C1 (stereo in doubt) [Compound 19, N-(cis-3-(2-(((S)-2-Amino-4,5,6,7-tetrahydrobenzo[d]thiazol-6-yl)(propyl)amino)-ethyl)-3-hydroxycyclobutyl)-2-methoxybenzamide]
Selectivity D1-like/D3 [1]: 44,500
Selectivity D2-like/D3 [2]: 160

CCCN(CCC1(O)CC(NC(=O)c2ccc(OC)cc2)C1)[C@H]1CCc2nc(N)sc2C1 (stereo in doubt) [Compound 20, N-(cis-3-(2-(((S)-2-Amino-4,5,6,7-tetrahydrobenzo[d]thiazol-6-yl)(propyl)amino)-ethyl)-3-hydroxycyclobutyl)-4-methoxybenzamide]
t1/2 in human liver microsomes [4]: >1 h
Percentage remaining of compounds in human liver microsomes ([4]; 0 h): 100%
Percentage remaining of compounds in human liver microsomes ([4]; 5 min): 97.7%
Percentage remaining of compounds in human liver microsomes ([4]; 10 min): 94.1%
Percentage remaining of compounds in human liver microsomes ([4]; 0.25 h): 94.0%
Percentage remaining of compounds in human liver microsomes ([4]; 0.5 h): 85.5%
Percentage remaining of compounds in human liver microsomes ([4]; 1 h): 76.7%
Selectivity D1-like/D3 [1]: 61,143
Selectivity D2-like/D3 [2]: 3,779

CCCN(CCC1(O)CC(NC(=O)c2ccc(-c3noc(C)n3)cc2)C1)[C@H]1CCc2nc(N)sc2C1 (stereo in doubt) [Compound 22, N-(cis-3-(2-(((S)-2-amino-4,5,6,7-tetrahydrobenzo[d]thiazol-6-yl)(propyl)amino)-ethyl)-3-hydroxycyclobutyl)-4-(5-methyl-1,2,4-oxadiazol-3-yl)benzamide]
Selectivity D1-like/D3 [1]: 20,000
Selectivity D2-like/D3 [2]: 15,208

CCCN(CCC1(O)CC(NS(=O)(=O)c2ccccc2)C1)[C@H]1CCc2nc(N)sc2C1 (stereo in doubt) [Compound 24, N-(cis-3-(2-(((S)-2-Amino-4,5,6,7-tetrahydrobenzo[d]thiazol-6-yl)(propyl)amino)-ethyl)-3-hydroxycyclobutyl)benzenesulfonamide]
Selectivity D1-like/D3 [1]: 30,000
Selectivity D2-like/D3 [2]: 42

CCCN(CCC1(O)CC(NS(=O)(=O)c2cccc(OC)c2)C1)[C@H]1CCc2nc(N)sc2C1 (stereo in doubt) [Compound 26, N-(cis-3-(2-(((S)-2-Amino-4,5,6,7-tetrahydrobenzo[d]thiazol-6-yl)(propyl)amino)-ethyl)-3-hydroxycyclobutyl)-3-methoxybenzenesulfonamide]
Selectivity D1-like/D3 [1]: 22,812
Selectivity D2-like/D3 [2]: 98

CCCN(CCC1(O)CC(NS(=O)(=O)c2ccc(OC)cc2)C1)[C@H]1CCc2nc(N)sc2C1 (stereo in doubt) [Compound 27, N-(cis-3-(2-(((S)-2-Amino-4,5,6,7-tetrahydrobenzo[d]thiazol-6-yl)(propyl)amino)-ethyl)-3-hydroxycyclobutyl)-4-methoxybenzenesulfonamide]
Selectivity D1-like/D3 [1]: 1,631
Selectivity D2-like/D3 [2]: 65

CCCN(CCC1(O)CC(NS(=O)(=O)c2ccc(Cl)cc2)C1)[C@H]1CCc2nc(N)sc2C1 (stereo in doubt) [Compound 30, N-(cis-3-(2-(((S)-2-Amino-4,5,6,7-tetrahydrobenzo[d]thiazol-6-yl)(propyl)amino)-ethyl)-3-hydroxycyclobutyl)-4-chlorobenzenesulfonamide]
Selectivity D1-like/D3 [1]: 17,654
Selectivity D2-like/D3 [2]: 205

CCCN(CCC1(O)CC(NS(=O)(=O)c2ccccc2F)C1)[C@H]1CCc2nc(N)sc2C1 (stereo in doubt) [Compound 31, N-(cis-3-(2-(((S)-2-Amino-4,5,6,7-tetrahydrobenzo[d]thiazol-6-yl)(propyl)amino)-ethyl)-3-hydroxycyclobutyl)-2-fluorobenzenesulfonamide]
Selectivity D1-like/D3 [1]: 109,000
Selectivity D2-like/D3 [2]: 614

CCCN(CCC1(O)CC(NS(=O)(=O)c2cccc(F)c2)C1)[C@H]1CCc2nc(N)sc2C1 (stereo in doubt) [Compound 32, N-(cis-3-(2-(((S)-2-Amino-4,5,6,7-tetrahydrobenzo[d]thiazol-6-yl)(propyl)amino)-ethyl)-3-hydroxycyclobutyl)-3-fluorobenzenesulfonamide]
Selectivity D1-like/D3 [1]: 97,500
Selectivity D2-like/D3 [2]: 91

CCCN(CCC1(O)CC(NS(=O)(=O)c2ccc(F)c(F)c2)C1)[C@H]1CCc2nc(N)sc2C1 (stereo in doubt) [Compound 35, N-(cis-3-(2-(((S)-2-Amino-4,5,6,7-tetrahydrobenzo[d]thiazol-6-yl)(propyl)amino)-ethyl)-3-hydroxycyclobutyl)-3,4-difluorobenzenesulfonamide]
Selectivity D1-like/D3 [1]: 24,516
Selectivity D2-like/D3 [2]: 19

CCCN(CCC1(O)CC(NC(=O)c2ccc3ccccc3c2)C1)[C@H]1CCc2nc(N)sc2C1 (stereo partly shown) [Compound 3]
Percentage remaining of compounds in human liver microsomes ([4]; 0 h): 100%
Percentage remaining of compounds in human liver microsomes ([4]; 5 min): 79.2%
Percentage remaining of compounds in human liver microsomes ([4]; 10 min): 49.9%
Percentage remaining of compounds in human liver microsomes ([4]; 0.25 h): 34.9%
Percentage remaining of compounds in human liver microsomes ([4]; 0.5 h): 11.7%
Percentage remaining of compounds in human liver microsomes ([4]; 1 h): 2.1%
